{"data": "Results collected from several papers", "SLC10A2": "Ileal sodium/bile acid cotransporter (SLC10A2, Homo sapiens, UniProt Q12908)", "SETD7": "Histone-lysine N-methyltransferase SETD7 (SETD7, Homo sapiens, UniProt Q8WTS6)", "note": "Protocols differ between the studies behind these lines."}
{"SMILES": "CCN(c1cc(C#CCN2CCOCC2)cc(C(=O)NCc2c(C)cc(C)[nH]c2=O)c1C)[C@H]1CC[C@H](N(C)CCOC)CC1", "target": "Histone-lysine N-methyltransferase SETD2 (SETD2, Homo sapiens, UniProt Q9BYW2)", "test": "enzyme activity, inhibitor", "setting": "1 µM", "inhibition [%]": 20}
{"SMILES": "CC(=O)N[C@H]1CSSC[C@@H](C(=O)N[C@H](Cc2c[nH]c3ccccc23)C(N)=O)NC(=O)[C@@H](Cc2ccccc2)NC(=O)[C@H](CCCNC(=N)N)NC1=O", "target": "Melanocortin receptor 5 (MC5R, Homo sapiens, UniProt P33032)", "test": "ligand displacement, radioligand", "setting": "10 µM, 40 min", "inhibition [%]": 0}
{"SMILES": "C=C[C@H]1C[N@@]2CC[C@H]1C[C@H]2[C@H](O)c1ccnc2ccc(OC)cc12", "target": "SLC10A2", "test": "transporter uptake, inhibitor, radiometric", "setting": "1 mM", "inhibition [%]": 59.9}
{"SMILES": "CSCCC(NC=O)C(=O)NC(C)C(=O)O (stereo not drawn)", "target": "SETD7", "test": "cell-free assay", "setting": "10 µM", "inhibition [%]": 7}
{"SMILES": "O=C(O)c1cc(=O)c2c(OCC(O)COc3cccc4oc(C(=O)O)cc(=O)c34)cccc2o1", "target": "SLC10A2", "test": "transporter uptake, inhibitor, radiometric", "setting": "1 mM", "inhibition [%]": "< 10"}
{"SMILES": "O=c1c(O)cccc2c([C@H]3Oc4cc(O)cc(O)c4C[C@H]3O)cc(O)c(O)c12", "target": "SETD7", "test": "cell-free assay", "setting": "10 µM", "inhibition [%]": 16}
{"SMILES": "CN1CC(Oc2cnc(C#N)cc2-c2ccn3nc(NC(=O)C4CC4)cc3c2)C1", "target": "Serine/threonine-protein kinase 35 (STK35, Homo sapiens, UniProt Q8TDR2)", "test": "enzyme activity, inhibitor", "setting": "1 µM", "inhibition [%]": 1}
{"SMILES": "O=c1c(O)cccc2cc(O)c(O)c(O)c12", "target": "SETD7", "test": "cell-free assay", "setting": "10 µM", "inhibition [%]": 27}
{"SMILES": "CNC(=C[N+](=O)[O-])NCCSCc1ccc(CN(C)C)o1", "target": "SLC10A2", "test": "transporter uptake, inhibitor, radiometric", "setting": "1 mM", "inhibition [%]": 30.2}
